Converted amounts (≈) assume the structure as drawn.
Tests used:
Staphylococcus aureus [1] = test: Minimum inhibitory concentration against Staphylococcus aureus (H-228).; type: functional
Outline: (§1)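 MICs were determined by standard microtitration against a panel of 11 bacterial strains. Aqueous stock solutions were prepared with 0.1 N sodium or potassium hydroxide.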

Enterobacter = test: Minimum inhibitory concentration against gram-negative enterobacteriaceae.; type: functional
Outline: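 This value is the geometric mean of microtitration MICs for the Gram-negative Enterobacteriaceae strains in the 11-organism panel. Aqueous stocks were prepared in 0.1 N sodium or potassium hydroxide.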

Streptococcus pyogenes = test: Minimum inhibitory concentration against Streptococcus pyogenes (C203).; type: functional; outline: as §1
Staphylococcus aureus [2] = test: Minimum inhibitory concentration against Staphylococcus aureus (UC76).; type: functional; outline: as §1
[3] = target: DNA gyrase (Escherichia coli) (UniProt P0AES6+P0AES4); test: Concentration required for 50% inhibition of gyrase.; type: protein-complex assay
Outline: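 DNA gyrase inhibition: the drug concentration (µg/mL) giving 50% inhibition (I50) was recorded, along with the lowest concentration inducing gyrase-mediated DNA cleavage. Data come from duplicate experiments with ±50% reproducibility.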

Streptococcus pneumoniae = test: Minimum inhibitory concentration against Streptococcus pneumoniae (SV-1).; type: functional; outline: as §1
Pseudomonas aeruginosa = test: Minimum inhibitory concentration against Pseudomonas aeruginosa. (UI-18); type: functional; outline: as §1
Providencia rettgeri = test: Minimum inhibitory concentration against Providencia rettgeri. (M1771); type: functional; outline: as §1
Enterobacter cloacae = test: Minimum inhibitory concentration against Enterobacter cloacae. (MA2446).; type: functional
Escherichia coli [4] = test: Minimum inhibitory concentration against Escherichia coli (vogel); type: functional; outline: as §1
Klebsiella pneumoniae = test: Minimum inhibitory concentration against Klebsiella pneumoniae (MGH-2); type: functional; outline: as §1
Escherichia coli [5] = test: Minimum inhibitory concentration against Escherichia coli (H560); type: functional; outline: as §1
Enterococcus faecalis = test: Minimum inhibitory concentration against Streptococcus faecalis (MGH-2).; type: functional; outline: as §1
Mus musculus [6] = test: In vivo activity against Pseudomonas aeruginosa (po); type: functional; conditions: read-out: PD50
Outline: (§2)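 Median protective dose (PD50, mg/kg) measured in acute, lethal, systemic infections in female Charles River CD-1 mice. A single dose of compound was given at the time of bacterial challenge. Aqueous stock solutions were made with 0.1 N sodium or potassium hydroxide.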

Mus musculus [7] = test: In vivo activity against Streptococcus pneumoniae (sc); type: functional; conditions: read-out: PD50; outline: as §2
Mus musculus [8] = test: In vivo activity against Streptococcus pyogenes (po); type: functional; conditions: read-out: PD50; outline: as §2
Mus musculus [9] = test: In vivo activity against Escherichia coli (sc); type: functional; conditions: read-out: PD50; outline: as §2
Mus musculus [10] = test: In vivo activity against Pseudomonas aeruginosa (sc); type: functional; conditions: read-out: PD50; outline: as §2
Mus musculus [11] = test: In vivo activity against Escherichia coli (po); type: functional; conditions: read-out: PD50; outline: as §2
Mus musculus [12] = test: In vivo activity against Streptococcus pneumoniae (po); type: functional; conditions: read-out: PD50; outline: as §2
Mus musculus [13] = test: In vivo activity against Streptococcus pyogenes (sc); type: functional; conditions: read-out: PD50; outline: as §2

| SMILES | MIC (Staphylococcus aureus [1]) | MIC (Enterobacter) | MIC (Streptococcus pyogenes) | MIC (Staphylococcus aureus [2]) | IC50 [3] | MIC (Streptococcus pneumoniae) | MIC (Pseudomonas aeruginosa) | MIC (Providencia rettgeri) | MIC (Enterobacter cloacae) | MIC (Escherichia coli [4]) | MIC (Klebsiella pneumoniae) | MIC (Escherichia coli [5]) | MIC (Enterococcus faecalis) | also measured |
| --- | --- | --- | --- | --- | --- | --- | --- | --- | --- | --- | --- | --- | --- | --- |
| C=Cn1cc(C(=O)O)c(=O)c2cc(F)c(N3CCC(CNCC)C3)c(F)c21 (stereo not given) | 0.4 µg/mL (≈ 1.06 µM) | 0.3 µg/mL (≈ 0.795 µM) | 0.1 µg/mL (≈ 0.265 µM) | 0.1 µg/mL (≈ 0.265 µM) | 2.9 µg/mL (≈ 7.68 µM) | 0.2 µg/mL (≈ 0.53 µM) | 1.6 µg/mL (≈ 4.24 µM) | 1.6 µg/mL (≈ 4.24 µM) | 0.2 µg/mL (≈ 0.53 µM) | 0.2 µg/mL (≈ 0.53 µM) | 0.4 µg/mL (≈ 1.06 µM) | 0.1 µg/mL (≈ 0.265 µM) | 0.4 µg/mL (≈ 1.06 µM) | – |
| CCNCC1CCN(c2c(F)cc3c(=O)c(C(=O)O)cn(CC4CC4)c3c2F)C1 (stereo not given) | 0.2 µg/mL (≈ 0.493 µM) | 2.09 µg/mL (≈ 5.15 µM) | 0.4 µg/mL (≈ 0.987 µM) | 0.1 µg/mL (≈ 0.247 µM) | 30 µg/mL (≈ 74 µM) | 0.8 µg/mL (≈ 1.97 µM) | 25 µg/mL (≈ 61.7 µM) | 12.5 µg/mL (≈ 30.8 µM) | 3.1 µg/mL (≈ 7.65 µM) | 0.8 µg/mL (≈ 1.97 µM) | 1.6 µg/mL (≈ 3.95 µM) | 0.8 µg/mL (≈ 1.97 µM) | 0.8 µg/mL (≈ 1.97 µM) | – |
| CCNCC1CCN(c2c(F)cc3c(=O)c(C(=O)O)cn(-c4nccs4)c3c2F)C1 (stereo not given) | 25 µg/mL (≈ 57.5 µM) | 3.14 µg/mL (≈ 7.23 µM) | 6.3 µg/mL (≈ 14.5 µM) | 1.6 µg/mL (≈ 3.68 µM) | 30 µg/mL (≈ 69 µM) | 12.5 µg/mL (≈ 28.8 µM) | 25 µg/mL (≈ 57.5 µM) | 12.5 µg/mL (≈ 28.8 µM) | 1.6 µg/mL (≈ 3.68 µM) | 1.6 µg/mL (≈ 3.68 µM) | 3.1 µg/mL (≈ 7.14 µM) | 3.1 µg/mL (≈ 7.14 µM) | 6.3 µg/mL (≈ 14.5 µM) | – |
| CCNCC1CCN(c2c(F)cc3c(=O)c(C(=O)O)cn(NC)c3c2F)C1 (stereo not given) | 0.4 µg/mL (≈ 1.05 µM) | 0.3 µg/mL (≈ 0.789 µM) | 0.2 µg/mL (≈ 0.526 µM) | 0.2 µg/mL (≈ 0.526 µM) | 27 µg/mL (≈ 71 µM) | 0.1 µg/mL (≈ 0.263 µM) | 0.8 µg/mL (≈ 2.1 µM) | 1.6 µg/mL (≈ 4.21 µM) | 0.2 µg/mL (≈ 0.526 µM) | 0.2 µg/mL (≈ 0.526 µM) | 0.2 µg/mL (≈ 0.526 µM) | 0.2 µg/mL (≈ 0.526 µM) | 0.4 µg/mL (≈ 1.05 µM) | – |
| CCNCC1CCN(c2c(F)cc3c(=O)c(C(=O)O)cn(C4CC4C)c3c2F)C1 (stereo not given) | 0.8 µg/mL (≈ 1.97 µM) | 1.59 µg/mL (≈ 3.92 µM) | 0.8 µg/mL (≈ 1.97 µM) | 0.2 µg/mL (≈ 0.493 µM) | 13 µg/mL (≈ 32.1 µM) | 0.8 µg/mL (≈ 1.97 µM) | 6.3 µg/mL (≈ 15.5 µM) | 6.3 µg/mL (≈ 15.5 µM) | 1.6 µg/mL (≈ 3.95 µM) | 0.8 µg/mL (≈ 1.97 µM) | 1.6 µg/mL (≈ 3.95 µM) | 0.8 µg/mL (≈ 1.97 µM) | 0.4 µg/mL (≈ 0.987 µM) | – |
| CCNCC1CCN(c2c(F)cc3c(=O)c(C(=O)O)cn(CC(F)(F)F)c3c2F)C1 (stereo not given) | 0.4 µg/mL (≈ 0.923 µM) | 1.05 µg/mL (≈ 2.42 µM) | 0.4 µg/mL (≈ 0.923 µM) | 0.1 µg/mL (≈ 0.231 µM) | 26 µg/mL (≈ 60 µM) | 0.4 µg/mL (≈ 0.923 µM) | 6.3 µg/mL (≈ 14.5 µM) | 3.1 µg/mL (≈ 7.15 µM) | 1.6 µg/mL (≈ 3.69 µM) | 0.8 µg/mL (≈ 1.85 µM) | 0.8 µg/mL (≈ 1.85 µM) | 0.4 µg/mL (≈ 0.923 µM) | 0.2 µg/mL (≈ 0.461 µM) | – |
| O=C(O)c1cn(C2CC2)c2cc(N3CCNCC3)c(F)cc2c1=O [CIPROFLOXACIN] | 3.1 µg/mL (≈ 9.36 µM) | 0.06 µg/mL (≈ 0.181 µM) | 0.8 µg/mL (≈ 2.41 µM) | 0.2 µg/mL (≈ 0.604 µM) | – | 1.6 µg/mL (≈ 4.83 µM) | 0.4 µg/mL (≈ 1.21 µM) | 0.1 µg/mL (≈ 0.302 µM) | – | – | 0.1 µg/mL (≈ 0.302 µM) | 0.025 µg/mL (≈ 0.0754 µM) | 0.8 µg/mL (≈ 2.41 µM) | ED50 (Mus musculus [6]): 25 mg/kg; ED50 (Mus musculus [7]): 29 mg/kg; ED50 (Mus musculus [8]): > 100 mg/kg; ED50 (Mus musculus [9]): 0.3 mg/kg; ED50 (Mus musculus [10]): 5 mg/kg; ED50 (Mus musculus [11]): 1 mg/kg; ED50 (Mus musculus [12]): > 100 mg/kg; ED50 (Mus musculus [13]): 20 mg/kg |
| CNn1cc(C(=O)O)c(=O)c2cc(F)c(N3CCN(C)CC3)cc21 [AMIFLOXACIN] | 1.6 µg/mL (≈ 4.79 µM) | 0.1 µg/mL (≈ 0.299 µM) | 12.5 µg/mL (≈ 37.4 µM) | 0.4 µg/mL (≈ 1.2 µM) | – | 12.5 µg/mL (≈ 37.4 µM) | 0.8 µg/mL (≈ 2.39 µM) | 0.2 µg/mL (≈ 0.598 µM) | – | 0.1 µg/mL (≈ 0.299 µM) | 0.2 µg/mL (≈ 0.598 µM) | 0.025 µg/mL (≈ 0.0748 µM) | 3.1 µg/mL (≈ 9.27 µM) | – |
| CN1CCN(c2cc3c(cc2F)c(=O)c(C(=O)O)cn3-c2ccc(F)cc2)CC1 [DIFLOXACIN] | 1.6 µg/mL (≈ 4.01 µM) | 0.4 µg/mL (≈ 1 µM) | 1.6 µg/mL (≈ 4.01 µM) | 0.4 µg/mL (≈ 1 µM) | – | 1.6 µg/mL (≈ 4.01 µM) | 0.8 µg/mL (≈ 2 µM) | 1.6 µg/mL (≈ 4.01 µM) | 0.8 µg/mL (≈ 2 µM) | 0.4 µg/mL (≈ 1 µM) | 0.4 µg/mL (≈ 1 µM) | 0.05 µg/mL (≈ 0.125 µM) | 3.1 µg/mL (≈ 7.76 µM) | ED50 (Mus musculus [6]): 14 mg/kg; ED50 (Mus musculus [7]): 13 mg/kg; ED50 (Mus musculus [8]): 7 mg/kg; ED50 (Mus musculus [9]): 2 mg/kg; ED50 (Mus musculus [10]): 14 mg/kg; ED50 (Mus musculus [11]): 2 mg/kg; ED50 (Mus musculus [12]): 16 mg/kg; ED50 (Mus musculus [13]): 7 mg/kg |
| CCNCC1CCN(c2c(F)cc3c(=O)c(C(=O)O)cn(C)c3c2F)C1 (stereo not given) | 1.6 µg/mL (≈ 4.38 µM) | 0.53 µg/mL (≈ 1.45 µM) | 0.4 µg/mL (≈ 1.09 µM) | 0.2 µg/mL (≈ 0.547 µM) | 7.5 µg/mL (≈ 20.5 µM) | 0.4 µg/mL (≈ 1.09 µM) | 1.6 µg/mL (≈ 4.38 µM) | 1.6 µg/mL (≈ 4.38 µM) | 1.6 µg/mL (≈ 4.38 µM) | 0.4 µg/mL (≈ 1.09 µM) | 0.4 µg/mL (≈ 1.09 µM) | 0.1 µg/mL (≈ 0.274 µM) | 1.6 µg/mL (≈ 4.38 µM) | – |

Source: ChEMBL document CHEMBL1124223, “1-Substituted 7-[3-[(ethylamino)methyl]-1-pyrrolidinyl]-6,8- difluoro-1,4-dihydro-4-oxo-3-quinolinecarboxylic acids. New quantitative structure-activity relationships at N1 for the quinolone antibacterials” (1988)
